Experimental data as given in ChEMBL document CHEMBL1159032, “Renal excretion of stevioside in rats” (J Nat Prod, 1992).

Experiments:
Rattus norvegicus [1] = assay: Effect on renal excretion in Wistar rat assessed as glomerular filtration rate at 4 mg/kg/hr, iv (RVb=1.41 %); assay type: functional, Kidney
Outline: (§1)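 Anaesthetized (pentobarbital 30 mg/kg ip) male Wistar rats (~345 g), 10 per group, were studied over a 30-min control period then a 30-min stevioside priming-plus-iv infusion period. Ringer's containing 2% PAH and 10% inulin was infused at 0.03 ml/min. Urine flow from timed bladder collection was expressed as percent of GFR, with GFR taken as inulin clearance (anthrone assay).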

Rattus norvegicus [2] = assay: Effect on renal excretion in Wistar rat assessed as fractional sodium excretion at 4 mg/kg/hr, iv (RVb=0.61 %); assay type: functional, Kidney
Rattus norvegicus [3] = assay: Effect on renal excretion in Wistar rat assessed as inulin clearance at 12 mg/kg/hr, iv administered 30 mins after inulin infusion (RVb=5.69 ml/min/kg); assay type: functional, Kidney
Rattus norvegicus [4] = assay: Effect on renal excretion in Wistar rat assessed as glomerular filtration rate at 4 mg/kg/hr, iv (RVb=1.39 %); assay type: functional, Kidney; details: in the assay text read “16 mg/kg/hr” for “4 mg/kg/hr”; outline: as §1
Rattus norvegicus [5] = assay: Effect on renal excretion in Wistar rat assessed as fractional sodium excretion at 12 mg/kg/hr, iv (RVb=0.70 %); assay type: functional, Kidney
Rattus norvegicus [6] = assay: Effect on renal excretion in Wistar rat assessed as glucose clearance at 8 mg/kg/hr, iv (RVb=0 ml/min/kg); assay type: functional, Kidney
Outline: (§2)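 Male Wistar rats (~345 g, fed, water ad lib) under ip sodium pentobarbital (30 mg/kg) on a heated table, tracheostomized. Stevioside (3% in isotonic Ringer's) was given as a priming dose plus sustained iv infusion via jugular vein. There were two 30-min periods, control then stevioside, with 10 rats per dose group. Carotid blood and timed bladder urine were collected.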

Rattus norvegicus [7] = assay: Effect on renal excretion in Wistar rat assessed as glomerular filtration rate at 8 mg/kg/hr, iv (RVb=1.47 %); assay type: functional, Kidney; outline: as §1
Rattus norvegicus [8] = assay: Effect on renal excretion in Wistar rat assessed as inulin clearance at 8 mg/kg/hr, iv administered 30 mins after inulin infusion (RVb=6.33 ml/min/kg); assay type: functional, Kidney
Rattus norvegicus [9] = assay: Effect on renal excretion in Wistar rat assessed as p-aminohippuric acid clearance at 4 mg/kg/hr, iv administered 30 mins after p-aminohippuric acid infusion (RVb=12.88 ml/min/kg); assay type: functional, Kidney
Outline: (§3)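 Pentobarbital-anaesthetized (30 mg/kg ip) male Wistar rats (~345 g), 10 per dose group, received a priming dose then a sustained jugular infusion of Ringer's with 2% PAH and 10% inulin at 0.03 ml/min. Clearance was measured over a 30-min control period, then a 30-min iv stevioside priming-plus-infusion period. PAH in carotid plasma and timed bladder urine was measured colorimetrically.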

Rattus norvegicus [10] = assay: Effect on renal excretion in Wistar rat assessed as fractional sodium excretion at 8 mg/kg/hr, iv (RVb=0.58 %); assay type: functional, Kidney
Rattus norvegicus [11] = assay: Effect on renal excretion in Wistar rat assessed as inulin clearance at 4 mg/kg/hr, iv administered 30 mins after inulin infusion (RVb=6.66 ml/min/kg); assay type: functional, Kidney
Rattus norvegicus [12] = assay: Effect on renal excretion in Wistar rat assessed as glucose clearance at 16 mg/kg/hr, iv (RVb=0 ml/min/kg); assay type: functional, Kidney; outline: as §2
[13] = Clearance in Wistar rat at 8 mg/kg/hr, iv; assay type: ADME, organism-based; design: route intravenous; details: in vivo; outline: as §2
[14] = Clearance in Wistar rat at 12 mg/kg/hr, iv; assay type: ADME, organism-based; design: route intravenous; details: in vivo; outline: as §2
Rattus norvegicus [15] = assay: Effect on renal excretion in Wistar rat assessed as fractional sodium excretion at 16 mg/kg/hr, iv (RVb=0.60 %); assay type: functional, Kidney
[16] = Clearance in Wistar rat at 16 mg/kg/hr, iv; assay type: ADME, organism-based; design: route intravenous; details: in vivo; outline: as §2
Rattus norvegicus [17] = assay: Effect on renal excretion in Wistar rat assessed as glucose clearance at 12 mg/kg/hr, iv (RVb=0 ml/min/kg); assay type: functional, Kidney; outline: as §2
Rattus norvegicus [18] = assay: Effect on renal excretion in Wistar rat assessed as inulin clearance at 16 mg/kg/hr, iv administered 30 mins after inulin infusion (RVb=6.29 ml/min/kg); assay type: functional, Kidney
Rattus norvegicus [19] = assay: Effect on renal excretion in Wistar rat assessed as p-aminohippuric acid clearance at 8 mg/kg/hr, iv administered 30 mins after p-aminohippuric acid infusion (RVb=15.60 ml/min/kg); assay type: functional, Kidney; outline: as §3
[20] = Clearance in Wistar rat at 4 mg/kg/hr, iv; assay type: ADME, organism-based; design: route intravenous; details: in vivo; outline: as §2
Rattus norvegicus [21] = assay: Effect on renal excretion in Wistar rat assessed as p-aminohippuric acid clearance at 16 mg/kg/hr, iv administered 30 mins after p-aminohippuric acid infusion (RVb=16.70 ml/min/kg); assay type: functional, Kidney; outline: as §3
Rattus norvegicus [22] = assay: Effect on renal excretion in Wistar rat assessed as glomerular filtration rate at 12 mg/kg/hr, iv (RVb=1.87 %); assay type: functional, Kidney; outline: as §1
Rattus norvegicus [23] = assay: Effect on renal excretion in Wistar rat assessed as p-aminohippuric acid clearance at 12 mg/kg/hr, iv administered 30 mins after p-aminohippuric acid infusion (RVb=15.38 ml/min/kg); assay type: functional, Kidney; outline: as §3
Rattus norvegicus [24] = assay: Effect on renal excretion in Wistar rat assessed as glucose clearance at 4 mg/kg/hr, iv (RVb=0 ml/min/kg); assay type: functional, Kidney; outline: as §2

C=C1C[C@@]23CC[C@H]4[C@@](C)(CCC[C@@]4(C)C(=O)O[C@@H]4O[C@H](CO)[C@@H](O)[C@H](O)[C@H]4O)[C@@H]2CC[C@]1(O[C@@H]1O[C@H](CO)[C@@H](O)[C@H](O)[C@H]1O[C@@H]1O[C@H](CO)[C@@H](O)[C@H](O)[C@H]1O)C3 [STEVIOSIDE]
Activity (Rattus norvegicus [1]): 1.56%
Activity (Rattus norvegicus [2]): 0.79%
Activity (Rattus norvegicus [3]): 5.92 mL/min/kg
Activity (Rattus norvegicus [4]): 2.36%
Activity (Rattus norvegicus [5]): 1.53%
Activity (Rattus norvegicus [6]): 1.33 mL/min/kg
Activity (Rattus norvegicus [7]): 2.19%
Activity (Rattus norvegicus [8]): 6.51 mL/min/kg
Activity (Rattus norvegicus [9]): 12.7 mL/min/kg
Activity (Rattus norvegicus [10]): 1.12%
Activity (Rattus norvegicus [11]): 6.02 mL/min/kg
Activity (Rattus norvegicus [12]): 2.38 mL/min/kg
clearance [13]: 9.63 mL/min/kg
clearance [14]: 10.2 mL/min/kg
Activity (Rattus norvegicus [15]): 1.55%
clearance [16]: 12.5 mL/min/kg
Activity (Rattus norvegicus [17]): 1.84 mL/min/kg
Activity (Rattus norvegicus [18]): 6.3 mL/min/kg
Activity (Rattus norvegicus [19]): 19.2 mL/min/kg
clearance [20]: 7.21 mL/min/kg
Activity (Rattus norvegicus [21]): 33.4 mL/min/kg
Activity (Rattus norvegicus [22]): 2.67%
Activity (Rattus norvegicus [23]): 28.3 mL/min/kg
Activity (Rattus norvegicus [24]): 0 mL/min/kg
